In general, inhibition refers to the drop in the measured response relative to a control, in per cent.

Test [1] is described as follows: inhibitors of TNFa-induced NFkB p65 translocation, primary screen, imaging, HUVEC, MLSMR starter and 10KST1 sets (AID 438;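 active means inhibition above 20% together with a positive visual image hit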;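 further: compound added about 3h40 before a 20 min TNFalpha stimulation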;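 on inhibition: signal is the nuclear over cytoplasmic p65 intensity ratio per well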). The settings on record: HUVEC TNFa-induced p65 nuclear translocation; cell count: measured here: nuclei count (cytotoxicity indicator), at 2.08 µM; inhibition: at 2 µM, stronger effect = higher value, 0% TNFa-plus-vehicle, 100% no-TNFa wells.
Test [2] can be described thus: inhibitors of mutant huntingtin aggregation, primary screen, imaging, exon1htt(103Q)mCFP cells, high-content imaging (AID 483;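 active means visual image review flags a hit and inhibition of aggregation exceeds 20%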;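 further: compound exposure lasted 3 days before fixation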;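 on nuclei count: percent of the per-plate median nuclei count of sample wells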). The settings on record: exon1htt(103Q)mCFP cell line, aggregate imaging, at 2 µM; inhibition of aggregation: stronger effect = higher value; nuclei count: measured here: cell count, toxicity.
Test [3] can be described thus: inhibitors of E-selectin induction by TNFa, primary screen, imaging, HUVEC, immunofluorescence, MLSMR starter and 10KST1 sets (AID 487).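 On inhibition: signal is fraction of cell area covered by stained E-selectin grains.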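 On nuclei count: 100% = median nuclei count of all wells on the same plate.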 The settings on record: HUVEC TNFalpha-induced E-selectin immunofluorescence imaging, at 2 µM; inhibition: stronger effect = higher value; nuclei count: measured here: cell number, toxicity.
The target in test [4] is Voltage-gated potassium channel subunit beta-2 (Rattus norvegicus) (UniProt P62483). The experiment in a line: KvBeta enzyme negative modulators, primary screen, biochemical, NADPH fluorescence (AID 622;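 active means fluorescence slope higher than the sample average by over 3 SD, cut at about -0.22 in these data, passing the limit was not always enough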;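 further: slope of raw intensity against log time taken from 70 to 1610 s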). Particulars: recombinant KvBeta, 4-cyanobenzaldehyde reduction, at 10 µM, stronger effect = higher value.
The target is the same in test [5]. As to the kind of experiment: KvBeta positive modulators, primary screen, biochemical, NADPH fluorescence (AID 623;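 active means NADPH fluorescence slope more negative than the mean of all samples by about 3 SD, 99.7% confidence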;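 further: fluorescence intensity change per second fitted from 20 to 320 s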). The settings on record: Recombinant KvBeta, NADPH fluorescence decrease slope, 10 min; at 10 µM; stronger effect = lower value.
Test [6] concerns the target Muscarinic acetylcholine receptor M4 (Homo sapiens) (UniProt P08173). The experiment in a line: compounds altering M4/GIRK thallium flux, either direction, primary screen, M4 allosteric agonist project, cell-based, HEK293 M4/GIRK, BTC-AM (AID 625;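 active means fluorescence slope after compound addition differing from the mean of all tested samples at 99.7% confidence, mostly higher but some lower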;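 further: thallium influx through GIRK channels coupled to M4 in HEK293 cells with BTC-AM dye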). The settings on record: at 10 µM, actives lie on both sides. Put shortly:
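Material – HEK293 cells with M4 receptor and GIRK channels · Buffer or medium – pH 7.3 thallium assay buffer · Doses – one dose, 10 µM final · Timing – cells overnight at 37 °C, BTC-AM loading 1 h, reads 2 min total · Measured by – kinetic fluorescence with BTC-AM dye · Controls – carbachol and DMSO controls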

Test [7] can be described thus: inhibitors of Sendai virus-induced IRF3 signaling, primary screen, TLR/RLR signaling modifier project, cell-based, Sendai virus stimulus, luciferase, 10K MLSCN set (AID 602276;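 active means inhibition at or above 50% at 10 µM; inactive means inhibition below 50%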;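 further: firefly luciferase from ISG56 promoter only with Renilla not read in this screen; 0% = Sendai virus plus DMSO and 100% = medium plus DMSO without virus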). Particulars: HEK293 RL24 IRF3 luciferase reporter, at 10 µM, stronger effect = higher value. (In general: A reporter such as luciferase makes a cellular process visible.)
Test [8] can be described thus: inhibitors of poly I:C-induced TLR3 signaling, primary screen, cell-based, poly I:C stimulus, luciferase, 10K MLSCN set (AID 602277;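 active means inhibition of the reporter signal at or above 50%; inactive means inhibition below 50%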). The settings on record: HEK293-TLR3 RL24 IRF3 luciferase reporter, at 10 µM, stronger effect = higher value.

Molecules are shown by their SMILES. Calls of active or inactive are those of the source.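 How the source made its calls, unless noted: active means visually confirmed hit in the image check and inhibition above 20%; inconclusive means visually confirmed hit but inhibition not above 20%; inactive means no visual hit in the image check.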

Sequence of Voltage-gated potassium channel subunit beta-2 (Rattus norvegicus) (P62483 whole entry, looked up): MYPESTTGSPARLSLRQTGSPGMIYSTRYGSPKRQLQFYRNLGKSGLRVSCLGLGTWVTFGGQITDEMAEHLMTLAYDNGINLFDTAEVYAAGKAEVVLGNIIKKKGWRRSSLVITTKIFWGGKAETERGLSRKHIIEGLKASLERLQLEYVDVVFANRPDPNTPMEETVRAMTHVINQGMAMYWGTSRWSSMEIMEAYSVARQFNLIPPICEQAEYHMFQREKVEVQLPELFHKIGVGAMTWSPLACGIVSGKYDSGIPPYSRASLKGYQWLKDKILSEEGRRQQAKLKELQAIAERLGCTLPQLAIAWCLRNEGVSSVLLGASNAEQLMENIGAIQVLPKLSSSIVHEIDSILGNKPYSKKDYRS
Sequence of Muscarinic acetylcholine receptor M4 (Homo sapiens) (P08173 whole entry, looked up): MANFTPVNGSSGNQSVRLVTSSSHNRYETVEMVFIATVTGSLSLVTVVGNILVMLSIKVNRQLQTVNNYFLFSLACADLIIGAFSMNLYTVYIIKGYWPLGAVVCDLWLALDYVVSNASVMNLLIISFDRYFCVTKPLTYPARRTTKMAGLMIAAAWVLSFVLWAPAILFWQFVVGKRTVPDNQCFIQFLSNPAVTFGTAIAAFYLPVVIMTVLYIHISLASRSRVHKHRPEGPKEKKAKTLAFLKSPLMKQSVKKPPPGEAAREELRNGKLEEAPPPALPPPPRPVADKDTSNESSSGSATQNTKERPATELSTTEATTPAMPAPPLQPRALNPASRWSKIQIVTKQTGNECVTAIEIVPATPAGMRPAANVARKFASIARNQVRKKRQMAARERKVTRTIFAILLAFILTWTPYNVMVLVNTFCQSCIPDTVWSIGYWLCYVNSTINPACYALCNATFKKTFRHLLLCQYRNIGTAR

Turning to `CS(=O)(=O)N(CC(=O)NC1CC1)c1cccc(F)c1`, the cell count in test [1] came out at 387. In addition, the inhibition is -2.3% (inactive) in test [1], -44.3% (inactive) in test [3], 8.69% (inactive) in test [7] and 14.7% (inactive) in test [8]. Further, in test [2], the inhibition of aggregation is 0.3% (inactive). Besides, the nuclei count in test [2] and in test [3] was 113% throughout. Besides, the results for the fluorescence slope in test [4] and in test [6] were -0.555 (inactive) and 0.00595 (inactive), respectively. Further, the NADPH fluorescence slope in test [5] is -5e-05 (inactive).
For the compound `Nc1cc(-c2ccccc2)ccc1O`, in test [1], the cell count is 329. For the same compound, the inhibition in test [1] is 6.3% (inactive); in test [3] it was -40.6% (inactive); in test [7] it was -0.254% (inactive); in test [8], 1.06% (inactive). Also, in test [2], the inhibition of aggregation was 33.9% (active). The nuclei count stood at 88.4% in test [2] and 103% in test [3]. Besides, the fluorescence slope in test [4] was -0.314 (inactive); in test [6], 0.00771 (inactive). Further, the NADPH fluorescence slope in test [5] is -1.6e-05 (inactive).
On to `Cc1ccc(-c2[nH]nc3c2C(c2ccc(OC(=O)N4CCOCC4)cc2)C(C#N)=C(N)O3)cc1` (stereo unspecified), for which the cell count in test [1] was found to be 742. Besides, the inhibition is 10.8% (inactive) in test [1], -39.7% (inactive) in test [3], 4.48% (inactive) in test [7] and 9.32% (inactive) in test [8]. For the same compound, in test [2], the inhibition of aggregation is 0.2% (inactive). In addition, the nuclei count is 97.7% in test [2] and 104% in test [3]. Also, the fluorescence slope is -0.577 (inactive) in test [4] and 0.00718 (inactive) in test [6]. Also, in test [5], the NADPH fluorescence slope was -4.2e-05 (inactive).
Take `O=c1c2c3c(sc2n2cnnc2n1CCc1ccccc1)CCCC3`: the cell count in test [1] stood at 660. Also, the inhibition in test [1] was -1.4% (inactive); in test [3], -171% (inactive); in test [7] it was 2.46% (inactive); in test [8] it was 2.39% (inactive). Moreover, in test [2], the inhibition of aggregation was 3.7% (inactive). For the same compound, the nuclei count amounted to 99.9% in test [2] and 130% in test [3]. For the same compound, the fluorescence slope in test [4] was -0.543 (inactive); in test [6], 0.00413 (inactive). In addition, the NADPH fluorescence slope in test [5] is -2.6e-05 (inactive).
As to `Cc1cc(C)nc(N2CCCC(C(=O)Nc3nc4ccc(S(C)(=O)=O)cc4s3)C2)n1` (stereo unspecified), in test [1], the cell count turned out to be 599. Moreover, the inhibition in test [1] was 1.8% (inactive); in test [3], 6.8% (inactive); in test [7], 12% (inactive); in test [8] it was 11.5% (inactive). For the same compound, in test [2], the inhibition of aggregation is 2.6% (inactive). Also, the nuclei count in test [2] stood at 117%; in test [3] it was 107%. In addition, the fluorescence slope was -0.459 (inactive) in test [4] and 0.00564 (inactive) in test [6]. For the same compound, the NADPH fluorescence slope in test [5] is 9.7e-05 (inactive).
As for `C=CCn1c(SCC(=O)NCC2CCCO2)nnc1C1CCCCC1` (stereo unspecified), the cell count in test [1] was found to be 354. Besides, the inhibition was -4.5% (inactive) in test [1], -33% (inactive) in test [3], 11.2% (inactive) in test [7] and 17.5% (inactive) in test [8]. The inhibition of aggregation in test [2] was -6% (inactive). In addition, the values for the nuclei count in test [2] and in test [3] were 110% and 113%, respectively. The fluorescence slope in test [4] is -0.573 (inactive); in test [6] it was 0.00592 (inactive). Moreover, the NADPH fluorescence slope in test [5] was -2.9e-05 (inactive).
With `Cc1nnc(SCC(=O)Nc2ccc3c4c(cccc24)CC3)n1C`, in test [1], the cell count came out at 336. In addition, the inhibition was 1.8% (inactive) in test [1], -41.4% (inactive) in test [3], 15.8% (inactive) in test [7] and 5.58% (inactive) in test [8]. Also, the inhibition of aggregation in test [2] was -11.5% (inactive). Also, the nuclei count in test [2] worked out at 97.3%; in test [3] it was 108%. The fluorescence slope in test [4] is -0.24 (inactive); in test [6], 0.00568 (inactive). In addition, in test [5], the NADPH fluorescence slope was -4.5e-05 (inactive).
For `CCn1c(SCC(=O)Nc2ccc(C(C)=O)cc2)nc2ccccc21`, the cell count in test [1] came out at 227. In addition, the inhibition in test [1] is 14.4% (inactive); in test [3] it was -2.2% (inactive); in test [7], -13% (inactive); in test [8] it was -19.9% (inactive). The inhibition of aggregation in test [2] is -7.2% (inactive). Also, the nuclei count is 101% in test [2] and 98.3% in test [3]. Moreover, the fluorescence slope in test [4] was -0.453 (inactive); in test [6], 0.00502 (inactive). For the same compound, the NADPH fluorescence slope in test [5] was -0.000344 (inactive).
`Cc1ccc(C)n1NC(=O)c1ccco1`: the cell count in test [1] is 692. Besides, the inhibition in test [1] is -4.7% (inactive); in test [3], -19.2% (inactive); in test [7], 9.01% (inactive); in test [8] it was 14.3% (inactive). Moreover, in test [2], the inhibition of aggregation was 0% (inactive). Besides, the values for the nuclei count in test [2] and in test [3] were 94.1% and 109%, respectively. Also, the fluorescence slope was -0.567 (inactive) in test [4] and 0.00521 (inactive) in test [6]. Further, the NADPH fluorescence slope in test [5] was -1.3e-05 (inactive).
As to `CCCS(=O)(=O)N1CCC(C(=O)N2CCCC2)CC1`, the cell count in test [1] stood at 657. For the same compound, the inhibition in test [1] is -9.9% (inactive); in test [3], -70.4% (inactive); in test [7] it was 18.9% (inactive); in test [8], 8.55% (inactive). In addition, the inhibition of aggregation in test [2] is -6.5% (inactive). Also, the nuclei count in test [2] is 96.1%; in test [3], 107%. For the same compound, the fluorescence slope in test [4] was -0.611 (inactive); in test [6], 0.00435 (inactive). In test [5], the NADPH fluorescence slope was -8.1e-06 (inactive).
Turning to `COc1ccccc1N1CCN(c2nc3ccccc3nc2C(C#N)C(=O)OC(C)C)CC1` (stereo unspecified), in test [1], the cell count amounted to 518. The inhibition in test [1] was 1% (inactive); in test [3], -72.9% (inactive); in test [7] it was -13.1% (inactive); in test [8] it was -6.25% (inactive). Also, in test [2], the inhibition of aggregation was -12.2% (inactive). Besides, the nuclei count in test [2] came to 119%; in test [3], 191%. Also, the values for the fluorescence slope in test [4] and in test [6] were -0.523 (inactive) and 0.00467 (inactive), respectively. Further, in test [5], the NADPH fluorescence slope was -0.000323 (inactive).

These data come from PubChem BioAssay.
